The results in this text go back to ChEMBL document CHEMBL1275556, “High prevalence of plasmid-mediated quinolone resistance genes qnr and aac(6')-Ib-cr in clinical isolates of Enterobacteriaceae from nine teaching hospitals in China” (2008).

In brackets after ≈: the same amount, converted by molar mass.

Common to all, as to assay type: functional
Test [1] relates to Enterobacter cloacae. Nature of the test: Antimicrobial activity against aac(6')-Ib-cr-negative Enterobacter cloacae SH39 harboring GyrA S83I, ParC S80I mutant, wild-type GyrB and qnrA genes by agar dilution method in presence of clavulanic acid. In outline: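 MICs were determined by CLSI agar dilution (M7-A7) and interpreted by CLSI M100-S17 breakpoints. The curator's line names the β-lactamase inhibitor added.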

For test [2], the system named is Klebsiella pneumoniae. The test is described as follows: Antimicrobial activity against aac(6')-Ib-cr-negative Klebsiella pneumoniae SY22T harboring qnrS gene by agar dilution method. In outline:
(§1)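 MICs were determined by the CLSI agar dilution method (M7-A7) and interpreted against CLSI M100-S17 breakpoints.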

Test [3] deals with Klebsiella pneumoniae. Nature of the test: Antimicrobial activity against aac(6')-Ib-cr-positive Klebsiella pneumoniae SY26T harboring wild-type GyrA, ParC, GyrB and qnrB genes by agar dilution method. In outline: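 Transconjugants were made by conjugating a qnr/aac(6')-Ib-cr donor with azide-resistant E. coli J53. MICs were read by CLSI agar dilution (M7-A7) and interpreted per M100-S17.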
For orientation: Agar dilution tests growth on a series of plates holding different concentrations.

Test [4] deals with Klebsiella pneumoniae. The test is described as follows: Antimicrobial activity against aac(6')-Ib-cr-positive Klebsiella pneumoniae SY26T harboring wild-type GyrA, ParC, GyrB and qnrB genes by agar dilution method in presence of clavulanic acid. In outline: (§2)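 Transconjugants came from conjugation of qnr and/or aac(6')-Ib-cr-carrying donors with azide-resistant E. coli J53. […] MICs were determined by CLSI agar dilution (M7-A7) and interpreted by M100-S17.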

Test [5] has as its system Citrobacter freundii. The test is described as follows: Antimicrobial activity against aac(6')-Ib-cr-positive Citrobacter freundii TJ15T harboring wild-type GyrA, ParC, GyrB genes by agar dilution method in presence of clavulanic acid. A digest of the protocol: as §1
The subject of test [6] is Enterobacter cloacae. Nature of the test: Antimicrobial activity against aac(6')-Ib-cr-negative Enterobacter cloacae FJ61 harboring GyrA S83I, GyrA D87A, ParC S80I mutant, wild-type GyrB and qnrS genes by agar dilution method in presence of clavulanic acid. In outline: (§3)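 MICs measured by CLSI agar dilution (M7-A7) and interpreted against CLSI M100-S17 breakpoints. Strains were clinical Enterobacteriaceae isolates or the azide-resistant E. coli J53 recipient.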

For test [7], the system named is Enterobacter cloacae. The test is described as follows: Antimicrobial activity against aac(6')-Ib-cr-positive Enterobacter cloacae FJ63 harboring GyrA S83I, GyrA D87A, ParC S80I mutant, wild-type GyrB and qnrS genes by agar dilution method.
The test system of test [8] is Enterobacter cloacae. The test is described as follows: Antimicrobial activity against aac(6')-Ib-cr-positive Enterobacter cloacae FJ63T harboring qnrS gene by agar dilution method.
Test [9] has as its system Enterobacter cloacae. Nature of the test: Antimicrobial activity against aac(6')-Ib-cr-negative Enterobacter cloacae FJ67T harboring qnrS gene by agar dilution method.
Test [10] concerns Enterobacter cloacae. Nature of the test: Antimicrobial activity against aac(6')-Ib-cr-negative Enterobacter cloacae GZ47T harboring qnrB gene by agar dilution method.
Test [11] relates to Enterobacter cloacae. Nature of the test: Antimicrobial activity against aac(6')-Ib-cr-negative Enterobacter cloacae GZ51 harboring qnrA gene by agar dilution method.
For test [12], the system named is Enterobacter cloacae. Nature of the test: Antimicrobial activity against aac(6')-Ib-cr-negative Enterobacter cloacae GZ51T harboring qnrA gene by agar dilution method in presence of clavulanic acid. In outline: as §2
In test [13] the test system is Klebsiella pneumoniae. Nature of the test: Antimicrobial activity against aac(6')-Ib-cr-positive Klebsiella pneumoniae JN132 harboring GyrA S83I, ParC S80I mutant, wild-type GyrB and qnrB genes by agar dilution method. A digest of the protocol:
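MICs were determined on clinical isolates by CLSI agar dilution (M7-A7) and interpreted against CLSI M100-S17 breakpoints.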

Test [14] deals with Klebsiella pneumoniae. The test is described as follows: Antimicrobial activity against aac(6')-Ib-cr-positive Klebsiella pneumoniae JN132 harboring GyrA S83I, ParC S80I mutant, wild-type GyrB and qnrB genes by agar dilution method in presence of clavulanic acid. In outline: as §3
Test [15] relates to Klebsiella pneumoniae. The test is described as follows: Antimicrobial activity against aac(6')-Ib-cr-positive Klebsiella pneumoniae JN132T harboring qnrB gene by agar dilution method in presence of clavulanic acid. A digest of the protocol:
(§4)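 Transconjugants came from conjugation of qnr and/or aac(6')-Ib-cr donors into azide-resistant E. coli J53. […] MICs were measured by CLSI agar dilution (M7-A7) and interpreted per M100-S17.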

The subject of test [16] is Citrobacter freundii. The test is described as follows: Antimicrobial activity against aac(6')-Ib-cr-negative Citrobacter freundii JN64T harboring qnrA gene by agar dilution method. A digest of the protocol: as §1
For test [17], the system named is Citrobacter freundii. The test is described as follows: Antimicrobial activity against aac(6')-Ib-cr-negative Citrobacter freundii JN64T harboring qnrA gene by agar dilution method in presence of clavulanic acid. A digest of the protocol: as §2
Test [18] has as its system Escherichia coli. Nature of the test: Antimicrobial activity against aac(6')-Ib-cr-negative Escherichia coli PU12T harboring wild-type GyrA, GyrB, ParC and qnrS genes by agar dilution method in presence of Tazobactam. A digest of the protocol:
as §4

Test [19] deals with Enterobacter cloacae. Nature of the test: Antimicrobial activity against aac(6')-Ib-cr-negative Enterobacter cloacae SH39 harboring GyrA S83I, ParC S80I mutant, wild-type GyrB and qnrA genes by agar dilution method in presence of Tazobactam. A digest of the protocol: as §1
The test system of test [20] is Klebsiella pneumoniae. Nature of the test: Antimicrobial activity against aac(6')-Ib-cr-negative Klebsiella pneumoniae SY22T harboring qnrS gene by agar dilution method in presence of Tazobactam. In outline:
as §1

The subject of test [21] is Citrobacter freundii. The test is described as follows: Antimicrobial activity against aac(6')-Ib-cr-positive Citrobacter freundii TJ15 harboring GyrA T83I, ParC S80I mutant, wild-type GyrB, qnrB genes by agar dilution method in presence of Tazobactam. A digest of the protocol:
as §1

For test [22], the system named is Enterobacter cloacae. Nature of the test: Antimicrobial activity against aac(6')-Ib-cr-negative Enterobacter cloacae WH42 harboring wild-type GyrA, ParC, GyrB and qnrA genes by agar dilution method in presence of Tazobactam. In outline:
as §3

Test [23] relates to Escherichia coli. The test is described as follows: Antimicrobial activity against aac(6')-Ib-cr-positive Escherichia coli FJ3 harboring GyrA S83L, ParC S80R mutant, wild-type GyrB and qnrB genes by agar dilution method in presence of Tazobactam. A digest of the protocol: as §3
Test [24] relates to Enterobacter cloacae. The test is described as follows: Antimicrobial activity against aac(6')-Ib-cr-positive Enterobacter cloacae FJ63 harboring GyrA S83I, GyrA D87A, ParC S80I mutant, wild-type GyrB and qnrS genes by agar dilution method in presence of Tazobactam. In outline: as §1
In test [25] the test system is Enterobacter cloacae. The test is described as follows: Antimicrobial activity against aac(6')-Ib-cr-negative Enterobacter cloacae GZ47 harboring qnrB and qnrS genes by agar dilution method in presence of Tazobactam. In outline: as §1
Test [26] relates to Enterobacter cloacae. Nature of the test: Antimicrobial activity against aac(6')-Ib-cr-negative Enterobacter cloacae GZ47T harboring qnrB gene by agar dilution method in presence of Tazobactam. In outline: as §1
Test [27] concerns Enterobacter cloacae. Nature of the test: Antimicrobial activity against aac(6')-Ib-cr-negative Enterobacter cloacae GZ51 harboring qnrA gene by agar dilution method in presence of Tazobactam. A digest of the protocol:
as §1

Test [28] has as its system Enterobacter cloacae. The test is described as follows: Antimicrobial activity against aac(6')-Ib-cr-negative Enterobacter cloacae GZ51T harboring qnrA gene by agar dilution method in presence of Tazobactam. A digest of the protocol: as §1
In test [29] the test system is Klebsiella pneumoniae. Nature of the test: Antimicrobial activity against aac(6')-Ib-cr-positive Klebsiella pneumoniae JN132T harboring qnrB gene by agar dilution method in presence of Tazobactam. In outline:
as §4

Test [30] deals with Klebsiella pneumoniae. Nature of the test: Antimicrobial activity against aac(6')-Ib-cr-positive Klebsiella pneumoniae JN41T harboring qnrB gene by agar dilution method in presence of Tazobactam. In outline: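 Transconjugants were made by conjugating a qnr/aac(6')-Ib-cr donor with azide-resistant E. coli J53. Selection used Trypticase soy agar with sodium azide 150 µg/ml and sulfamethoxazole 180 µg/ml. […] MICs were read by CLSI agar dilution (M7-A7) and interpreted per M100-S17.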

By MIC is commonly meant the smallest concentration in the dilution series that meets the test's criterion for growth inhibition. `CO/N=C(\C(=O)N[C@@H]1C(=O)N2C(C(=O)O)=C(COC(C)=O)CS[C@H]12)c1csc(N)n1` [CEFOTAXIME]: the MIC in the test with Enterobacter cloacae [1] was 32 µg/mL; with Klebsiella pneumoniae [2], 0.5 µg/mL (≈ 1.1 µM); with Klebsiella pneumoniae [3] it was 4 µg/mL (≈ 8.78 µM); with Klebsiella pneumoniae [4], 0.032 µg/mL; with Citrobacter freundii [5], 0.125 µg/mL; in the test on Enterobacter cloacae [6], 8 µg/mL. Also, the MIC is greater than 256 µg/mL in the test on Enterobacter cloacae [7]; 32 µg/mL (≈ 70.3 µM) against Enterobacter cloacae [8]; 64 µg/mL (≈ 141 µM) with Enterobacter cloacae [9]; 0.25 µg/mL (≈ 0.549 µM) against Enterobacter cloacae [10]; 64 µg/mL (≈ 141 µM) against Enterobacter cloacae [11]; 0.032 µg/mL in the test with Enterobacter cloacae [12]. Further, the minimum inhibitory concentration (MIC) was determined as 32 µg/mL (≈ 70.3 µM) against Klebsiella pneumoniae [13]; 1 µg/mL in the test on Klebsiella pneumoniae [14]; 1 µg/mL in the test with Klebsiella pneumoniae [15]; 16 µg/mL (≈ 35.1 µM) in the test with Citrobacter freundii [16]; 0.064 µg/mL in the test on Citrobacter freundii [17].

Turning to `CCN1CCN(C(=O)N[C@@H](C(=O)N[C@@H]2C(=O)N3[C@@H]2SC(C)(C)[C@@H]3C(=O)O)c2ccccc2)C(=O)C1=O` [PIPERACILLIN], the MIC in the test with Escherichia coli [18] came out at 1 µg/mL; with Enterobacter cloacae [19], 2 µg/mL; in the test with Klebsiella pneumoniae [20], 1 µg/mL; in the test on Citrobacter freundii [21], 4 µg/mL; with Enterobacter cloacae [22], 64 µg/mL; in the test on Escherichia coli [23], 2 µg/mL. The MIC is greater than 256 µg/mL in the test with Enterobacter cloacae [24]; 4 µg/mL in the test on Enterobacter cloacae [25]; 2 µg/mL in the test with Enterobacter cloacae [26]; 2 µg/mL in the test on Enterobacter cloacae [27]; 2 µg/mL with Enterobacter cloacae [28]; 4 µg/mL in the test with Klebsiella pneumoniae [29]. Moreover, in the test with Klebsiella pneumoniae [30], the MIC is 2 µg/mL.
